Activity calls are given as the source filed them.
How the values were obtained:
Format in all cases: functional
OVACR3 = assay: Growth inhibition of human […] cells
EKVX = assay: Growth inhibition of human EKVX cells
SK-MEL-28 = assay: Growth inhibition of human SK-MEL-28 cells
Outline: (§1)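 Tested at the NCI in its human disease-oriented in vitro screen of 60 tumour cell lines, following the Monks et al. methods. Activity is expressed as GI50, given as log molar values.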

DMS-273 = assay: Growth inhibition of human DMS273 cells
SNB-75 = assay: Growth inhibition of human SNB75 cells; outline: as §1
NCI-H226 = assay: Growth inhibition of human NCI-H226 cells
MCF7 = assay: Growth inhibition of human MCF7 cells
SR = assay: Growth inhibition of human SR cells; outline: as §1
HT-29 = assay: Growth inhibition of human HT29 cells
CAKI-1 = assay: Growth inhibition of human CAKI1 cells
SW-620 = assay: Growth inhibition of human SW620 cells; outline: as §1
HCT-116 = assay: Growth inhibition of human HCT116 cells
M19-MEL = assay: Growth inhibition of human M19-MEL cells
IGROV-1 = assay: Growth inhibition of human IGROV1 cells
U-251 = assay: Growth inhibition of human U251 cells; outline: as §1
HOP-62 = assay: Growth inhibition of human HOP62 cells
OVACR4 = assay: Growth inhibition of human OVACR4 cells
BT-549 = assay: Growth inhibition of human BT549 cells
DU-145 = assay: Growth inhibition of human DU145 cells
MDA-MB-231 = assay: Growth inhibition of human MDA-MB-231 cells
KM-20L2 = assay: Growth inhibition of human KM20L2 cells
HOP-18 = assay: Growth inhibition of human HOP18 cells
RXF 393 = assay: Growth inhibition of human […] cells
UO-31 = assay: Growth inhibition of human UO31 cells; outline: as §1
SF-268 = assay: Growth inhibition of human SF268 cells; outline: as §1
ACHN = assay: Growth inhibition of human ACHN cells
SK-MEL-5 = assay: Growth inhibition of human SK-MEL-5 cells; outline: as §1
UACC-62 = assay: Growth inhibition of human UACC62 cells; outline: as §1
T47D = assay: Growth inhibition of human T47D cells; outline: as §1
KM12 = assay: Growth inhibition of human KM12 cells
PC-3 = assay: Growth inhibition of human PC3 cells
CCRF-CEM = assay: Growth inhibition of human CCRF-CEM cells
Malme-3M = assay: Growth inhibition of human MALME-3M cells
NCI-H23 = assay: Growth inhibition of human NCI-H23 cells
NCI-H522 = assay: Growth inhibition of human NCI-H522 cells
K562 = assay: Growth inhibition of human K562 cells
OVACR8 = assay: Growth inhibition of human OVACR8 cells
UACC-257 = assay: Growth inhibition of human UACC257 cells; outline: as §1
MOLT-4 = assay: Growth inhibition of human MOLT4 cells
SK-MEL-2 = assay: Growth inhibition of human SK-MEL-2 cells; outline: as §1
MDA-N = assay: Growth inhibition of human MDA-N cells
COLO 205 = assay: Growth inhibition of human COLO205 cells
786-0 = assay: Growth inhibition of human 786-0 cells
XF498 = assay: Growth inhibition of human XF498 cells; outline: as §1
DMS144 = assay: Growth inhibition of human DMS144 cells
SN12C = assay: Growth inhibition of human SN12C cells; outline: as §1
HCT-15 = assay: Growth inhibition of human HCT15 cells
SF-539 = assay: Growth inhibition of human SF539 cells; outline: as §1
RPMI8266 = assay: Growth inhibition of human RPMI8266 cells
NCI-H322M = assay: Growth inhibition of human NCI-H322M cells
NCI/ADR-RES = assay: Growth inhibition of human MCF7/ADR-RES cells
TK-10 = assay: Growth inhibition of human TK10 cells; outline: as §1
OVACR5 = assay: Growth inhibition of human OVACR5 cells
NCI-H460 = assay: Growth inhibition of human NCI-H460 cells
A498 = assay: Growth inhibition of human A498 cells
SF-295 = assay: Growth inhibition of human SF295 cells; outline: as §1
HCC 2998 = assay: Growth inhibition of human HCC2998 cells
HL-60(TB) = assay: Growth inhibition of human HL60(TB) cells
SNB-19 = assay: Growth inhibition of human SNB19 cells; outline: as §1
SK-OV-3 = assay: Growth inhibition of human SK-OV-3 cells; outline: as §1
HOP-92 = assay: Growth inhibition of human HOP92 cells
A549 = assay: Growth inhibition of human A549 cells
LOX IMVI = assay: Growth inhibition of human LOX IMVI cells
MDA-MB-435 = assay: Growth inhibition of human MDA-MB-435 cells
DLD-1 = assay: Growth inhibition of human DLD1 cells
Hs-578T = assay: Growth inhibition of human HS578T cells
M14 = assay: Growth inhibition of human M14 cells
LXFL 529 = assay: Growth inhibition of human LXFL529 cells

Measured: Activity

COc1ccc2c([nH]c3c(O)c(-c4c(C)cc5c([nH]c6c(CC=C(C)C)c(OC)ccc65)c4O)c(C)cc32)c1CC=C(C)C
inactive: all assays above
